Among the data in ChEMBL document CHEMBL3792376, “Exploiting the Chromone Scaffold for the Development of Inhibitors of Corticosteroid Biosynthesis” (J Med Chem, 2016) are Ratio IC50, IC50 and viability values, retold here.

For one data set, the species on record is Homo sapiens. The data set can be described thus: Selectivity index, ratio of IC50 for human CYP11B2 to IC50 for human CYP11B1. A digest of the protocol: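 Calculated as IC50(CYP11B2)/IC50(CYP11B1). Both IC50s come from V79 MZh hamster fibroblasts expressing the human enzyme, with 100 nM radiolabelled deoxycorticosterone: 6 h for 11B1 and 30 min for 11B2. Readout by HPTLC.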

In another data set the target is T1, Aromatase (Homo sapiens, UniProt P11511).
T1 sequence (P11511 whole entry): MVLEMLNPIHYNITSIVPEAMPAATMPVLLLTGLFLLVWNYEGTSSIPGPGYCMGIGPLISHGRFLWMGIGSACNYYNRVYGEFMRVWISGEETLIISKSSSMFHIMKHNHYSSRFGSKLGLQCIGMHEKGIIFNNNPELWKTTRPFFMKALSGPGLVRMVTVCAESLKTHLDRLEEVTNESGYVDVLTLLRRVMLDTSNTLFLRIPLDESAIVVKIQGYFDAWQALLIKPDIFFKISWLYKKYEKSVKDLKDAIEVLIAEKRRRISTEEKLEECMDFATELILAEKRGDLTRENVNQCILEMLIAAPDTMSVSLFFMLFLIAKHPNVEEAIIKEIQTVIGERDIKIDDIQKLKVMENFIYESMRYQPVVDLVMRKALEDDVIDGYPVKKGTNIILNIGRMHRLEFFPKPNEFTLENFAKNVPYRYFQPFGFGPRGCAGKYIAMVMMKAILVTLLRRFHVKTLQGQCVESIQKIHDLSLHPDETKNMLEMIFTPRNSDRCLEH
Kind of data set: Inhibition of human placental CYP19 using [1beta-3H]-androstenedione as substrate for 3 hrs measured as formation of [3]H2O in presence of NADPH. Summed up: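 Microsomes from fresh human term placenta. [1β-3H]androstenedione 500 nM, NADPH, glucose 6-phosphate and dehydrogenase plus inhibitor in 0.05 M phosphate pH 7.4, preincubated 5 min at 30 °C. Started with microsomal protein and run 3 h. Ethyl acetate stop, HgCl2, dextran-coated charcoal to remove steroids. 3H2O released measured. Mean of ≥3 experiments, RSD <25%.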

The target of data set [1] is T2, Cytochrome P450 11B2, mitochondrial (Homo sapiens, UniProt P19099).
T2 sequence (P19099 whole entry): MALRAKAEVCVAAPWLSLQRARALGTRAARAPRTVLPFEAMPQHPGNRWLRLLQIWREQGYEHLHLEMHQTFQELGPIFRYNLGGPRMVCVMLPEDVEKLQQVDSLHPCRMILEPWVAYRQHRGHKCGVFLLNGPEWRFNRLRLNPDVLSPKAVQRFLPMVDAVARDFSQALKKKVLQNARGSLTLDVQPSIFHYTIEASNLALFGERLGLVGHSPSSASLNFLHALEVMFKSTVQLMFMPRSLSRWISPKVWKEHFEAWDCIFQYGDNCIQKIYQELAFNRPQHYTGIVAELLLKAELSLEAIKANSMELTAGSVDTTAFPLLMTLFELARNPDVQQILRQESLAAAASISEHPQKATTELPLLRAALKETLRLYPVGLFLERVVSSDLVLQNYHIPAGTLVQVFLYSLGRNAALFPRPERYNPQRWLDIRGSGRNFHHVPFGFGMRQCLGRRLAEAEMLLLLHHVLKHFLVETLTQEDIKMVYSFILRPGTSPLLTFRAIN
The data set can be described thus: Inhibition of human CYP11B2 expressed in V79 MZh cells using [1,2-3H]-11-deoxycorticosterone as substrate for 30 mins by HPTLC analysis. In kind it is cell-based, V79MZh. A digest of the protocol:
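Confluent V79 MZh hamster fibroblasts expressing human CYP11B2, in 6-well plates. Reaction started with [1,2-3H]-11-deoxycorticosterone (100 nM) plus inhibitor at several concentrations and run 30 min. Chloroform extraction of supernatant, then HPTLC of steroids. Mean of ≥3 experiments, relative SD <25%.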

In data set [2] the target is T3, Cytochrome P450 11B1, mitochondrial (Homo sapiens, UniProt P15538).
T3 sequence (P15538 whole entry): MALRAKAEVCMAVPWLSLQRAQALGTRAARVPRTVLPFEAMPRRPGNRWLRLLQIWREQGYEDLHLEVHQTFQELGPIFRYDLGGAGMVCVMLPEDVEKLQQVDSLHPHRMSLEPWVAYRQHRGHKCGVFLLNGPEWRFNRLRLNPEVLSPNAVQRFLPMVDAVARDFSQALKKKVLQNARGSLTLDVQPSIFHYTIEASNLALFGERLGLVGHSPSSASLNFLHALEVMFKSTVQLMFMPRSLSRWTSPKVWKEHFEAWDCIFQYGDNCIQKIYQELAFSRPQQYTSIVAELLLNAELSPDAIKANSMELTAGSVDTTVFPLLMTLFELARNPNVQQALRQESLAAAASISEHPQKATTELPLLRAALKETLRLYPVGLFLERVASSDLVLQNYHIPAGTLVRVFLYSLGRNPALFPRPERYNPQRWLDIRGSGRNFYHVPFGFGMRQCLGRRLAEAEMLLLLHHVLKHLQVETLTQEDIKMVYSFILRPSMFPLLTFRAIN
Kind of data set: Inhibition of human CYP11B1 expressed in V79 MZh cells using [1,2-3H]-11-deoxycorticosterone as substrate for 6 hrs by HPTLC analysis. In kind it is cell-based, V79MZh. Summed up: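 Hamster fibroblast V79 MZh cells stably expressing human CYP11B1, grown to confluence in 6-well plates. Radiolabelled deoxycorticosterone at 100 nM, test inhibitor across a concentration range, 6 h incubation. Supernatant extracted with chloroform and centrifuged. Steroids redissolved in chloroform and separated by HPTLC. IC50 is the mean of at least three experiments, relative SD below 25%.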

In data set [3] the target is T4, Steroid 17-alpha-hydroxylase/17,20 lyase (Homo sapiens, UniProt P05093).
T4 sequence (P05093 whole entry): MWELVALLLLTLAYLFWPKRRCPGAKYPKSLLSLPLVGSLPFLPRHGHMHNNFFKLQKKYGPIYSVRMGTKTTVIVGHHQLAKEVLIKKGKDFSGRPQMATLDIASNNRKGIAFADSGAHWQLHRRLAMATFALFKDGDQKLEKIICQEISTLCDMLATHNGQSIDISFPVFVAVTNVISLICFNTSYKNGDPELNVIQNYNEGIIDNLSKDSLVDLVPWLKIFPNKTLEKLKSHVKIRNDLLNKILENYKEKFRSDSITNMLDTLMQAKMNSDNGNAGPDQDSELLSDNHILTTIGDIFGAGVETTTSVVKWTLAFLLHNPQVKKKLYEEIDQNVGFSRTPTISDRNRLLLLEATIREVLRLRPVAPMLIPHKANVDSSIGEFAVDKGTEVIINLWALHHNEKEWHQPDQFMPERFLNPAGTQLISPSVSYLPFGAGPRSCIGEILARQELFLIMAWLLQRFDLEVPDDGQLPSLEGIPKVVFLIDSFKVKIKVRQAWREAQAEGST
The data set can be described thus: Inhibition of human CYP17 expressed in Escherichia coli co-transfected with rat NADPH-P450 reductase using progesterone as substrate for 30 mins measured as formation of 17alpha-hydroxyprogesterone and 16alpha-hydroxyprogesterone in presence of NADPH. A digest of the protocol:
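Membrane pellet from E. coli co-expressing human CYP17 and rat NADPH-P450 reductase (lysozyme, sonication, 4 °C). Progesterone 25 μM with NADPH-generating system (NADP+, glucose 6-phosphate, G6P dehydrogenase) and inhibitor, preincubated 5 min at 37 °C. Membranes added, 30 min at 37 °C. Acid quench, ethyl acetate extraction. Readout: 17α- and 16α-hydroxyprogesterone formed. Mean of ≥3 runs.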

The nature of data set [4]: Cytotoxicity against HEK293 cells assessed as cell viability upto 100 times IC50 concentration for 3 hrs by MTT assay. The format is cell-based. As to conditions: human, read-out: Activity. A digest of the protocol:
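HEK293 cells in DMEM with 10% FCS, exposed to 0.1 and 1 μM compound for 3 h at 37 °C, 5% CO2, humidified. Then MTT (5 mg/mL stock in PBS) added for a further 3 h. Stopped and lysed with 10% SDS in 0.01 N HCl. Viability from MTT reduction, expressed as % of control.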
A general note: Tetrazolium assays rely on reduction of a dye to a coloured formazan, in cell work by metabolically active cells.

What is called IC50 is the concentration needed to halve the response being measured.

Some results are limits rather than exact numbers.

Turning to `O=c1c(Cc2ccncc2)coc2ccccc12`, the Ratio IC50 in the data set filed under Homo sapiens was determined as 10.8. For the same compound, the IC50 at Aromatase came out at 6100 nM; in data set [1] it was 954 nM; in data set [2], 88.2 nM; in data set [3], 4800 nM.
Take `COc1ccc2c(=O)c(Cc3cccnc3)coc2c1`: the IC50 in data set [1] and in data set [2] was above 10000 nM in each case.
For `COc1ccc2c(=O)cc(Cn3ccnc3)oc2c1`, the Ratio IC50 in the data set filed under Homo sapiens was determined as 1.4. Also, the results for the IC50 in data set [1] and in data set [2] were 2270 nM and 1600 nM, respectively.
Consider `O=c1cc(Cc2ccncc2)oc2cc(F)ccc12`, for which the Ratio IC50 in the data set filed under Homo sapiens is 7.8. Besides, the IC50 on Aromatase was above 10000 nM; in data set [1] it was 643 nM; in data set [2], 82.7 nM; in data set [3] it was above 10000 nM.
Take `O=c1c(Cc2c[nH]cn2)coc2ccccc12`: the Ratio IC50 in the data set listed under Homo sapiens was 4.1. In addition, the viability at 3 h in data set [4] worked out at 95%. Further, the results for the IC50 in data set [1] and in data set [2] were 121 nM and 29.5 nM, respectively.
For `O=c1c(Cc2ccncc2)coc2cc(F)ccc12`, the Ratio IC50 in the data set filed under Homo sapiens worked out at 5.3. Besides, in data set [4], the viability at 3 h is 95%. Moreover, the IC50 is 5000 nM at Aromatase, 317 nM in data set [1], 58.1 nM in data set [2] and 6600 nM in data set [3].
For `O=c1cc(Cn2ccnc2)oc2ccccc12`, the Ratio IC50 in the data set filed under Homo sapiens is 2. Besides, the concentration for half-maximal inhibition (IC50) amounted to 500 nM in data set [1] and 253 nM in data set [2].
With `COc1ccc2c(=O)cc(Cc3cccnc3)oc2c1`, the IC50 in data set [1] and in data set [2] was above 10000 nM throughout.
In the case of `COc1ccc2c(=O)c(Cc3c[nH]cn3)coc2c1`, in the data set filed under Homo sapiens, the Ratio IC50 is 9.8. The half-inhibitory concentration (IC50) at Aromatase was 7900 nM; in data set [1], 1070 nM; in data set [2], 109 nM; in data set [3], above 10000 nM.
For `COc1ccc2c(=O)cc(Cc3ccncc3)oc2c1`, the IC50 in data set [1] was above 5000 nM; in data set [2] it was 3600 nM.
In the case of `COc1ccc2c(=O)c(Cc3ccncc3)coc2c1`, the Ratio IC50 in the data set listed under Homo sapiens was determined as 5. Further, the values for the IC50 in data set [1] and in data set [2] were 3270 nM and 612 nM, respectively.
As to `O=c1c(Cc2cccnc2)coc2cc(F)ccc12`, the IC50 in data set [1] and in data set [2] was above 10000 nM in each case.
`O=c1cc(Cc2cccnc2)oc2ccccc12`: the IC50 in data set [1] and in data set [2] was above 10000 nM each time.
For `O=c1c(Cc2c[nH]cn2)coc2cc(F)ccc12`, the Ratio IC50 in the data set listed under Homo sapiens stood at 9.8. Moreover, the viability at 3 h in data set [4] was 95%. Moreover, the IC50 at Aromatase was 3100 nM; in data set [1], 94.9 nM; in data set [2], 9.7 nM; in data set [3], above 10000 nM.
Turning to `O=c1cc(Cc2ccncc2)oc2ccccc12`, in the data set listed under Homo sapiens, the Ratio IC50 was determined as 5.6. The IC50 in data set [1] amounted to 1240 nM; in data set [2], 222 nM.
As for `COc1ccc2c(=O)c(Cn3ccnc3)coc2c1`, in the data set filed under Homo sapiens, the Ratio IC50 is 2.1. The IC50 amounted to 768 nM in data set [1] and 372 nM in data set [2].
On the same counts, the results for `O=c1c(Cn2ccnc2)coc2ccccc12` are 2.9, 522 nM and 180 nM.
Take `O=c1cc(Cc2cccnc2)oc2cc(F)ccc12`: the IC50 in data set [1] and in data set [2] was above 10000 nM in each case.
With `O=c1c(Cc2cccnc2)coc2ccccc12`, the concentration for half-maximal inhibition (IC50) in data set [1] and in data set [2] was above 10000 nM throughout.
On to `O=c1cc(Cn2ccnc2)oc2cc(F)ccc12`, for which the Ratio IC50 in the data set listed under Homo sapiens stood at 1.9. In addition, the IC50 turned out to be 620 nM in data set [1] and 327 nM in data set [2].
On the same counts, the results for `O=c1c(Cn2ccnc2)coc2cc(F)ccc12` are 2.5, 214 nM and 86.9 nM.
